Measurements of several laboratories.
Observed: cell growth or viability

For `Cc1sc2c(c1C)C(c1ccc(Cl)cc1)=N[C@@H](CC(=O)NCCCCNC(=O)COc1cccc3c1C(=O)N(C1CCC(=O)NC1=O)C3=O)c1nnc(C)n1-2` (some centres unmarked), the IC50 was 5.12 µM (AGS; CCK-8; 72 h).
`O=C1CCC(N2C(=O)c3cccc4c(Cc5cnn(C6CCN(C(=O)CS)CC6)c5)ccc2c34)C(=O)N1` (centres unmarked) has an IC50 of 0.00123 µM (NCI-H929).
For `CCCC(=O)Nc1nc2cc(-c3ccc4ncn(Cc5ccccc5)c(=O)c4c3)ccc2s1`, the IC50 was over 20 µM (PC-9; MTT; 72 h).
`O=C1CC[C@H](N2C(=O)c3cccc4c(Cc5ccc(CN6CCOCC6)cc5)ccc2c34)C(=O)N1` has an IC50 of 6e-05 µM (NCI-H929).
The IC50 of `O=C(NO)c1ccc(Cn2cnc3c(Nc4ccc(Cl)cc4)ncnc32)cc1` is reported as 0.36 µM (Raji; MTT; 72 h).
`COc1cccc(NC(=O)Nc2nc3cc(-c4ccc5ncn(CC(=O)N6CCOCC6)c(=O)c5c4)ccc3s2)c1` gave an IC50 of over 20 µM (PC-9; MTT; 72 h).
`O=C1C(=Nc2ccccc2Br)c2ccccc2N1Cc1ccccc1` has an IC50 of 1.1 µM (HCT-116; MTT; 48 h).
For `Cc1nc(Nc2ncc(C(=O)Nc3c(C)cccc3Cl)s2)cc(N2CC[C@H](O)C2)n1`, the IC50 was over 10 µM (Raji; ATP luminescence; 72 h).
The IC50 of `O=C(NCCc1ccccc1)Nc1nc2cc(-c3ccc4ncn(CCN5CCOCC5)c(=O)c4c3)ccc2s1` is reported as 8.14 µM (PC-9; MTT; 72 h).
With `Nc1ccccc1NC(=O)c1ccc(Cn2cnc3c(Nc4ccc(Cl)cc4)ncnc32)cc1` the IC50 was 0.11 µM (Raji; MTT; 72 h).
`O=C(Nc1nc2cc(-c3ccc4ncn(Cc5ccccc5)c(=O)c4c3)ccc2s1)NC1CCCCC1` has an IC50 of over 20 µM (PC-9; MTT; 72 h).
For `COc1cc(C2C3=C(Nc4nc(SC)[nH]c(=O)c42)c2ccccc2C3=O)ccc1O` (centres unmarked), the IC50 was over 1000 µM (SK-OV-3; MTT; 72 h).
With `O=C(Nc1ccc(Br)cc1)Nc1nc2cc(-c3ccc4ncn(Cc5ccccc5)c(=O)c4c3)ccc2s1` the IC50 was over 20 µM (PC-9; MTT; 72 h).
`CC(C)(O)C(=O)N1CCC(n2cc(Cc3ccc4c5c(cccc35)C(=O)N4C3CCC(=O)NC3=O)cn2)CC1` (centres unmarked) gave an IC50 of 0.00019 µM (NCI-H929).
The IC50 of `COc1cccc(NC(=O)Nc2nc3cc(-c4ccc5ncn(CCC6CCCCC6)c(=O)c5c4)ccc3s2)c1` is reported as over 20 µM (PC-9; MTT; 72 h).
`COc1ccc(Nc2ncnc3c2ncn3Cc2ccc(C(=O)NO)cc2)cc1` gave an IC50 of 0.43 µM (Raji; MTT; 72 h).
With `CN1CCC(NC2CCc3[nH]c4c(C(N)=O)ccc(-c5ccccc5Cl)c4c3C2)CC1` (centres unmarked) the IC50 was 0.0247 µM (DOHH-2; 96 h).
`CCNC(=O)Nc1nc2cc(-c3ccc4ncn(Cc5ccccc5)c(=O)c4c3)ccc2s1` gave an IC50 of over 20 µM (PC-9; MTT; 72 h).
`O=C(NO)c1ccc(Cn2cnc3c(Nc4cccc([N+](=O)[O-])c4)ncnc32)cc1` has an IC50 of 0.3 µM (Raji; MTT; 72 h).
`O=C1C(=Nc2ccccc2I)c2ccccc2N1Cc1cccc(Cl)c1` has an IC50 of 4.86 µM (HCT-116; MTT; 48 h).
With `O=C1CCC(N2C(=O)c3cccc4c(Cc5ccc(CN6CCNCC6)nc5)ccc2c34)C(=O)N1` (centres unmarked) the IC50 was 0.0135 µM (NCI-H929).
With `CCc1ccc(N=C2C(=O)Nc3ccccc32)cc1` the IC50 was 64.7 µM (HCT-116; MTT; 48 h).
With `O=C1CCC(N2C(=O)c3cccc4c(Cc5cnn(C6CCN(C(=O)C7(O)CC7)CC6)c5)ccc2c34)C(=O)N1` (centres unmarked) the IC50 was 9e-05 µM (NCI-H929).
